Results from ChEMBL document CHEMBL5120974, “Antitubercular Activity of Novel 2-(Quinoline-4-yloxy)acetamides with Improved Drug-Like Properties” (ACS Med Chem Lett, 2022).
In brackets after ≈: the same amount, converted by molar mass.

Assays:
[1] = system: Mycobacterium tuberculosis; test: Antitubercular activity against Mycobacterium tuberculosis H37Rv assessed as bacterial growth inhibition incubated for 7 days by resazurin assay; type: functional; settings: 168 h, time 7 day
HepG2 = test: Cytotoxicity against human HepG2 cells assessed as reduction in cell viability incubated for 72 hrs by MTT assay; type: functional
Method in brief: (§1)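 HepG2 and Vero cells were exposed to compound for 72 h, with viability read by MTT (mitochondrial activity) and neutral red uptake (lysosomal integrity). CC₅₀ is the concentration reducing cell viability by 50%.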

[2] = system: Mycobacterium tuberculosis; test: Antitubercular activity against Mycobacterium tuberculosis H37Rv infected in mouse RAW 264.7 cells assessed as reduction on bacterial colony growth at 2.5 uM incubated for 2 to 3 weeks; type: functional; settings: time 2-3 weeks
Method in brief: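 Mtb growth inside macrophages (in vitro infection model) was tested with compounds at 2.5 μM; the untreated control got 0.5% DMSO vehicle. Read-out was log₁₀ CFU/well, given as mean ± standard deviation and compared with the untreated group by Dunnett post-test (P < 0.05).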

[3] = Selectivity index, ratio of CC50 for cytotoxicity against human HepG2 cells to MIC for antitubercular activity against Mycobacterium tuberculosis H37Rv; type: toxicity, cell-based
Method in brief: (§2)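 SI = CC₅₀/MIC, with the MIC taken against H37Rv. CC₅₀ is the concentration that cuts cell viability by 50%, from cells exposed for 72 h. Viability was read by both MTT (mitochondrial activity) and neutral red uptake (lysosomal integrity).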

[4] = Selectivity index, ratio of CC50 for cytotoxicity against African green monkey Vero cells to MIC for antitubercular activity against Mycobacterium tuberculosis H37Rv; type: toxicity, cell-based; method in brief: as §2
[5] = Cytotoxicity against African green monkey Vero cells assessed as reduction in cell viability incubated for 72 hrs by MTT assay; type: toxicity, cell-based; settings: chlorocebus sabaeus; method in brief: as §1
[6] = Metabolic stability in rat liver microsomes assessed as half life measured upto 30 min by HPLC-MS/MS analysis; type: ADME, Microsome
[7] = Volume of distribution at steady state in mouse plasma at 25 mg/kg,iv by HPLC analysis; type: ADME, organism-based; settings: read-out: Vdss
Method in brief: (§3)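 Mouse pharmacokinetics after a single intravenous dose of 25 mg/kg (61.6 μmol/kg) or an oral dose of 121.6 mg/kg (300 μmol/kg). Plasma drug concentrations were quantified over time, including a 24 h sample after oral dosing. Oral bioavailability was estimated by comparing the two routes.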

[8] = Plasma concentration in mouse plasma at 121.6 mg/kg,po measured after 24 hrs by HPLC analysis; type: ADME, organism-based; method in brief: as §3
[9] = Absorption rate constant in mouse plasma at 121.6 mg/kg,po by HPLC analysis; type: ADME, organism-based; settings: in vivo; method in brief: as §3
[10] = Terminal half life in mouse plasma at 25 mg/kg,iv by HPLC analysis; type: ADME, organism-based; settings: read-out: beta t1/2; method in brief: as §3
[11] = Permeability of the compound at 10 uM measured after 5 hrs by PAMPA based HPLC-MS/MS analysis; type: ADME; settings: read-out: permeability
[12] = Cmax in mouse plasma at 121.6 mg/kg,po by HPLC analysis; type: ADME, organism-based; design: dose 121.6 mg/kg, route po; method in brief: as §3
[13] = Inter-compartmental clearance in mouse plasma at 25 mg/kg,iv by HPLC analysis; type: ADME, organism-based; settings: in vivo; method in brief: as §3
[14] = Chemical stability of the compound in pH 1.2 HCL assessed as remaining product at 10 uM incubated for 24 hrs by HPLC-MS/MS analysis; type: physicochemical; settings: HCl pH 1.2, pH 1.2, read-out: Stability
Method in brief: (§4)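 Compound incubated 24 h at 37 °C in 0.1 M HCl (pH 1.2), PBS (pH 7.4) or 0.1 M NH₄HCO₃ (pH 9.1). Result is reported as percentage of compound remaining after incubation.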

[15] = Clearance in mouse plasma at 25 mg/kg,iv by HPLC analysis; type: ADME, organism-based; method in brief: as §3
[16] = Terminal half life in mouse plasma at 121.6 mg/kg,po by HPLC analysis; type: ADME, organism-based; settings: read-out: beta t1/2; method in brief: as §3
[17] = Metabolic stability in rat liver microsomes assessed as intrinsic clearance measured upto 30 min by HPLC-MS/MS analysis; type: ADME, Microsome; settings: read-out: CLH
[18] = Volume of distribution at steady state in mouse plasma at 121.6 mg/kg,po by HPLC analysis; type: ADME, organism-based; settings: in vivo; method in brief: as §3
[19] = Solubility of the compound in PBS at pH 7.4 incubated for 4 hrs by liquid chromatography; type: physicochemical; settings: PBS pH 7.4, pH 7.4
[20] = Apparent oral volume of distribution in mouse plasma at 121.6 mg/kg,po by HPLC analysis; type: ADME, organism-based; method in brief: as §3
[21] = Chemical stability of the compound in pH 9.1 NH4HCO3 assessed as remaining product at 10 uM incubated for 24 hrs by HPLC-MS/MS analysis; type: physicochemical; settings: NH4HCO3 pH 9.1, pH 9.1, read-out: Stability; method in brief: as §4
[22] = Chemical stability of the compound in pH 7.4 PBS assessed as remaining product at 10 uM incubated for 24 hrs by HPLC-MS/MS analysis; type: physicochemical; settings: PBS pH 7.4, pH 7.4, read-out: Stability; method in brief: as §4
[23] = Clearance in mouse plasma at 121.6 mg/kg,po by HPLC analysis; type: ADME, organism-based; method in brief: as §3
[24] = Oral bioavailability in mouse plasma at 121.6 mg/kg by HPLC analysis; type: ADME, organism-based; method in brief: as §3
[25] = Solubility of the compound in HCl at pH 1.2 incubated for 4 hrs by liquid chromatography; type: physicochemical; settings: HCl pH 1.2, pH 1.2
[26] = Apparent oral clearance in mouse plasma at 121.6 mg/kg,po by HPLC analysis; type: ADME, organism-based; method in brief: as §3

## COc1ccc2nc(C)cc(OCC(=O)Nc3ccccc3OC)c2c1
[1]
  MIC: 0.44 µM (≈ 0.155 µg/mL)

## COc1ccc2nc(C)cc(OCC(=O)Nc3ccc4ccccc4c3)c2c1
[1]
  MIC: 0.05 µM (≈ 0.0186 µg/mL)

## CCCc1ccc(NC(=O)COc2cc(C)nc3ccc(OC)cc23)cc1
[1]
  MIC: 0.05 µM (≈ 0.0182 µg/mL)

## Cc1cc(OCC(=O)Nc2ccc(N3CCCCC3)cc2)c2cc(Cl)ccc2n1
[1]
  MIC: 0.75 µM (≈ 0.307 µg/mL)

## COc1ccc2nc(C)cc(OCC(=O)N[C@H]3C[C@H]4C[C@@H]([C@@H]3C)C4(C)C)c2c1
[1]
  MIC: 3.3 µM (≈ 1.26 µg/mL)

## Cc1cc(OCC(=O)Nc2ccc(N3CCCCC3)cc2)c2cc(Br)ccc2n1
[1]
  MIC: 0.68 µM (≈ 0.309 µg/mL)

## COc1ccc2nc(C(F)(F)F)cc(OCC(=O)Nc3ccc(N4CCCCC4)cc3)c2c1
[1]
  MIC: 0.17 µM (≈ 0.0781 µg/mL)

## COc1ccc2nc(C)cc(OCC(=O)Nc3ccc(N4CCSCC4)cc3)c2c1
[1]
  MIC: 0.37 µM (≈ 0.157 µg/mL)

## COc1ccc2nc(C)cc(OCC(=O)NC3CCC3)c2c1
[1]
  MIC: 33.3 µM (≈ 10 µg/mL)

## CCc1cc(OCC(=O)Nc2ccc(N3CCCCC3)cc2)c2cc(OC)ccc2n1
HepG2
  CC50: > 20 µM
[2]
  Activity: 4.13 log10CFU
[3]
  selectivity ratio: > 105
[4]
  selectivity ratio: > 105
[5]
  CC50 at 72 h: > 20 µM
[1]
  MIC: 0.19 µM (≈ 0.0797 µg/mL)

## COc1ccc2nc(C)cc(OCC(=O)NC3CCCCC3C)c2c1 (centres undefined)
[1]
  MIC: 14.6 µM (≈ 5 µg/mL)

## COc1ccc2nc(C)cc(OCC(=O)NC3CCCCC3)c2c1
[1]
  MIC: 7.6 µM (≈ 2.5 µg/mL)

## COc1ccc2nc(C)cc(OCC(=O)NCC3CCCCC3)c2c1
[1]
  MIC: 7.3 µM (≈ 2.5 µg/mL)

## COc1ccc2nc(C)cc(OCC(=O)N[C@@H]3C[C@@H]4C[C@H]([C@H]3C)C4(C)C)c2c1
[1]
  MIC: 26.1 µM (≈ 9.98 µg/mL)

## COc1ccc2nc(C)cc(OCC(=O)NC3CCCCCC3)c2c1
[1]
  MIC: 3.7 µM (≈ 1.27 µg/mL)

## COc1ccc2nc(C)cc(OCC(=O)NC3CCCC3)c2c1
[1]
  MIC: 15.9 µM (≈ 5 µg/mL)

## CCc1cc(OCC(=O)Nc2ccc(N3CCCCC3)cc2)c2cc(Br)ccc2n1
[1]
  MIC: 0.34 µM (≈ 0.159 µg/mL)

## CCc1cc(OCC(=O)Nc2ccc(N3CCCCC3)cc2)c2cc(Cl)ccc2n1
[1]
  MIC: 0.37 µM (≈ 0.157 µg/mL)

## COc1ccc2nc(C)cc(OCC(=O)NC3C4CC5CC(C4)CC3C5)c2c1 (centres undefined)
[1]
  MIC: 6.6 µM (≈ 2.51 µg/mL)

## COc1ccc2nc(C)cc(OCC(=O)N[C@H](C)C3CCCCC3)c2c1
[1]
  MIC: > 14 µM

## COc1ccc2nc(C)cc(OCC(=O)Nc3ccc(N4CCCCC4)cc3)c2c1
[6]
  half-life: 176 min
HepG2
  CC50: > 20 µM
[7]
  Vd: 0.304 L/kg
[8]
  concentration at 24 h: 1140 ng/mL
[9]
  Ka: 3.01 h⁻¹
[2]
  Activity: 4.13 log10CFU
[10]
  half-life: 136 min
[11]
  Papp at 5 h, 10 µM: 4.5 ×10⁻⁶ cm/s
[12]
  Cmax: 8300 ng/mL
[13]
  CL: 0.339 L/h/kg
[14]
  remaining at 24 h, 10 µM: 58.3%
[15]
  clearance: 1.47 mL/min/kg
[16]
  half-life: 103 min
[17]
  CLint scaled: 7.5 mL/min/kg
[18]
  Vdss: 0.234 L/kg
[19]
  solubility at 4 h: 31.4 µM (≈ 12.7 µg/mL)
[20]
  Vd/F: 0.46 L/kg
[21]
  remaining at 24 h, 10 µM: 62.1%
[22]
  remaining at 24 h, 10 µM: 100%
[3]
  selectivity ratio: > 222
[4]
  selectivity ratio: > 222
[23]
  CL/F: 1.92 mL/min/kg
[24]
  bioavailability: 51%
[5]
  CC50 at 72 h: > 20 µM
[1]
  MIC: 0.09 µM (≈ 0.0365 µg/mL)
[25]
  solubility at 4 h: > 2500 µM
[26]
  CL/F: 3.77 mL/min/kg

## O=C(COc1cc(C(F)(F)F)nc2ccc(Br)cc12)Nc1ccc(N2CCCCC2)cc1
[1]
  MIC: 78.7 µM (≈ 40 µg/mL)

## COc1ccc2nc(C)cc(OCC(=O)Nc3ccc(N4CCOCC4)cc3)c2c1
[1]
  MIC: 3.1 µM (≈ 1.26 µg/mL)

## O=C(COc1cc(C(F)(F)F)nc2ccc(Cl)cc12)Nc1ccc(N2CCCCC2)cc1
[1]
  MIC: 86.2 µM (≈ 40 µg/mL)

## COc1ccc2nc(C)cc(OCC(=O)N[C@@H](C)C3CCCCC3)c2c1
[1]
  MIC: > 14 µM

## COc1ccc2nc(C)cc(OCC(=O)NC3CCC(C)CC3)c2c1 (centres undefined)
[1]
  MIC: 7.3 µM (≈ 2.5 µg/mL)

## NNC(=O)c1ccncc1 [ISONIAZID]
[1]
  MIC: 2.3 µM (≈ 0.315 µg/mL)

## CO[C@H]1/C=C/O[C@@]2(C)Oc3c(C)c(O)c4c(O)c(c(/C=N/N5CCN(C)CC5)c(O)c4c3C2=O)NC(=O)/C(C)=C\C=C\[C@H](C)[C@H](O)[C@@H](C)[C@@H](O)[C@@H](C)[C@H](OC(C)=O)[C@@H]1C [RIFAMPIN]
[1]
  MIC: 0.05 µM (≈ 0.0411 µg/mL)
